Experimental data as given in ChEMBL document CHEMBL1146090, “Similarity based virtual screening: a tool for targeted library design” (J Med Chem, 2006).

What was measured:
[1] = Viability of HL cells at 50 uM; assay type: cell-based; conditions: human, read-out: Activity
How it was run: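 Viable HL cells counted through intracellular LDH after 3 days exposure to 50 μM agent. Medium removed, cells washed twice and lysed, then LDH measured with the same kit. Percentage derived against LDH from unexposed cultures. Mean of four replicates, single experiment.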

HL = assay: Cytotoxicity against HL cells at 50 uM; assay type: functional
Chlamydia pneumoniae [2] = assay: Antibacterial activity against Chlamydia pneumoniae in HL cells at 1 uM; assay type: functional
How it was run: (§1)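 HL host cells (RPMI 1640, 10% FBS, 2 mM L-glutamine, 37 °C, 5% CO2) seeded 5×10^4/well; after 24 h, confluent monolayers inoculated by centrifugation (550 × g, 60 min) with C. pneumoniae Kajaani 7 EBs, 4×10^5 IFU/mL. Agent added in antibiotic-free medium plus 0.5 μg/mL cycloheximide; 72 h, 37 °C. Methanol-fixed; europium-labelled genus-specific antibody, time-resolved fluorometry. Two experiments on different days, six replicates each, averaged.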

Chlamydia pneumoniae [3] = assay: Antibacterial activity against Chlamydia pneumoniae in HL cells at 70 uM; assay type: functional; how it was run: as §1
Chlamydia pneumoniae [4] = assay: Antibacterial activity against Chlamydia pneumoniae in HL cells at 5 uM; assay type: functional; how it was run: as §1
Chlamydia pneumoniae [5] = assay: Antibacterial activity against Chlamydia pneumoniae in HL cells at 50 uM; assay type: functional; how it was run: as §1

In the case of `O=C(Nc1cccc(-c2nc3ccccc3[nH]2)c1)c1cccs1`, the viability at 50 µM [1] is reported as 98%, the cytotoxicity (HL) is reported as 1.2% and the inhibition at 1 µM (Chlamydia pneumoniae [2]) is reported as 39.5%. The inhibition at 70 µM (Chlamydia pneumoniae [3]) was 92.6%, the inhibition at 5 µM (Chlamydia pneumoniae [4]) was 41.2% and the inhibition at 50 µM (Chlamydia pneumoniae [5]) was 90.5%.

`Nc1nc(Nc2ccc(Cl)cc2)nc(-c2cc(Cl)ccc2O)n1` gave a viability at 50 µM [1] of 95%, a cytotoxicity (HL) of 1.4% and an inhibition at 1 µM (Chlamydia pneumoniae [2]) of 0%. It also gave an inhibition at 70 µM (Chlamydia pneumoniae [3]) of 83.9%, an inhibition at 5 µM (Chlamydia pneumoniae [4]) of 76% and an inhibition at 50 µM (Chlamydia pneumoniae [5]) of 79.8%.

For `O=C(Nc1ccc2c(c1)OCCO2)c1cccc(COc2cc(Cl)ccc2Cl)c1`, the viability at 50 µM [1] was 86.2%, the cytotoxicity (HL) was 2.3% and the inhibition at 1 µM (Chlamydia pneumoniae [2]) was 0%. For the same compound, the inhibition at 70 µM (Chlamydia pneumoniae [3]) was 93.6%, the inhibition at 5 µM (Chlamydia pneumoniae [4]) was 15.3% and the inhibition at 50 µM (Chlamydia pneumoniae [5]) was 81.8%.

`N=C(NOC(=O)Nc1ccccc1)c1ccc2nonc2c1` gave a viability at 50 µM [1] of 100%, a cytotoxicity (HL) of 0% and an inhibition at 1 µM (Chlamydia pneumoniae [2]) of 0%. For the same compound, the inhibition at 70 µM (Chlamydia pneumoniae [3]) was 72.5%, the inhibition at 5 µM (Chlamydia pneumoniae [4]) was 0.2% and the inhibition at 50 µM (Chlamydia pneumoniae [5]) was 56.1%.

`N=C(NOC(=O)Nc1cccc(Cl)c1)c1ccc2nonc2c1` showed a viability at 50 µM [1] of 99.3%, a cytotoxicity (HL) of 1.1% and an inhibition at 1 µM (Chlamydia pneumoniae [2]) of 0%. For the same compound, the inhibition at 70 µM (Chlamydia pneumoniae [3]) was 99.3%, the inhibition at 5 µM (Chlamydia pneumoniae [4]) was 6.8% and the inhibition at 50 µM (Chlamydia pneumoniae [5]) was 85.5%.

In the case of `Nc1nc(Nc2ccccc2)nc(Nc2ccccc2)n1`, the viability at 50 µM [1] is reported as 83.4%, the cytotoxicity (HL) is reported as 3.7% and the inhibition at 1 µM (Chlamydia pneumoniae [2]) is reported as 0%. For the same compound, the inhibition at 70 µM (Chlamydia pneumoniae [3]) was 100%, the inhibition at 5 µM (Chlamydia pneumoniae [4]) was 0% and the inhibition at 50 µM (Chlamydia pneumoniae [5]) was 72.8%.

For `c1ccc(-c2cc3ncnc(NCc4ccc5c(c4)OCO5)c3s2)cc1`, the viability at 50 µM [1] was 98.2%, the cytotoxicity (HL) was 0.4% and the inhibition at 1 µM (Chlamydia pneumoniae [2]) was 2.1%. The inhibition at 70 µM (Chlamydia pneumoniae [3]) was 71.2%, the inhibition at 5 µM (Chlamydia pneumoniae [4]) was 58.8% and the inhibition at 50 µM (Chlamydia pneumoniae [5]) was 68.6%.

Compound `O=C(Nc1cccc(-c2nc3ccccc3[nH]2)c1)c1ccccc1` has a viability at 50 µM [1] of 95.5%, a cytotoxicity (HL) of 1.2% and an inhibition at 1 µM (Chlamydia pneumoniae [2]) of 14.6%. For the same compound, the inhibition at 70 µM (Chlamydia pneumoniae [3]) was 69.1%, the inhibition at 5 µM (Chlamydia pneumoniae [4]) was 19.7% and the inhibition at 50 µM (Chlamydia pneumoniae [5]) was 69.6%.
